Source: PMC9119696 (Nature chemical biology, 2021)

Columns and labels:
[1] = tested on: PINN1, the worm Pin1 homolog; details: cited from earlier work
GST-Pin1 = GST-Pin1 (Homo sapiens, UniProt Q13526); experiment: Chymotrypsin-coupled PPIase activity assay; type: biochemical; details: read-out: apparent Ki (PPIase assay); measured at 12 h
Method in brief: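 GST-Pin1 (50 nM) preincubated with test compound for 12 h at 4 °C in 35 mM HEPES pH 7.8, 0.2 mM DTT, 0.1 mg ml-1 BSA. Chymotrypsin (final 6 mg ml-1) was added just before starting, followed by Suc-Ala-pSer-Pro-Phe-pNA substrate.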

[2] = tested on: Tg(dβh:MYCN;dβh:EGFP) zebrafish; experiment: Zebrafish MYCN neuroblastoma initiation model; type: in vivo; details: 25–100 μM in water
Method in brief: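 Three-day-old embryos placed five per well and exposed to DMSO or test compound in egg water. Live fish imaged for bright-field and EGFP fluorescence under identical conditions. EGFP-positive tissue area quantified from the images.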

[3] = Mouse pharmacokinetic profiling; type: in vivo; details: oral 10 mg kg^–1, three mice
Pin1 Cys113 [4] = experiment: CITe-Id chemoproteomic cysteine profiling; type: cell-based; details: PATU-8988T cells, 100, 500, 1,000 nM, 5 h
Method in brief: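 Live PATU-8988T cells exposed to test compound at 100, 500 or 1,000 nM for 5 h, then lysed. Lysates co-incubated with the desthiobiotin-tagged probe (2 µM) for 18 h. Probe-labelled cysteines were identified and quantified proteome-wide for dose-dependent competition.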

NBL-S = experiment: 2D growth over time viability; type: cell-based; details: 2.5 μM after 8 days
Method in brief: (§1)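 Cells seeded at 500 per well (PATU-8988T: 100 per well) and dosed with test compound or DMSO the next day. Kept at 37 °C, 5% CO2, with medium and compound renewed every 48 h. One plate per time point (days 0, 2, 4, 6, 8); the day 0 plate was read before dosing. Viability measured by CellTiter-Glo luminescence.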

[5] = tested on: transplanted neuroblastoma cells in zebrafish embryos; experiment: Zebrafish neuroblastoma allograft transplant model; type: in vivo; details: 100 μM in fish water, 5 days
Method in brief: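 Neuroblastoma cells obtained by dicing 4-month-old Tg(dβh:MYCN;dβh:EGFP) fish in PBS and transplanted into embryos. Live fish imaged under identical conditions. Tumour burden quantified as the area of EGFP-fluorescent tumour mass.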

PATU-8988T Pin1 KO cells [6] = experiment: 3D Matrigel dome antiproliferative assay; type: cell-based; details: 1 μM, 9-day treatment
Method in brief: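 1,000 cells per Matrigel dome, one dome per well, left 15 min at 37 °C to solidify. Medium with test compound renewed every 3 days. After 9 days, 3D CellTiter-Glo was added and the plate shaken 1 h at room temperature before reading luminescence. n = 9 biological replicates per condition.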

Thiol reactivity assay = type: physicochemical; details: compared with 2; reactivity varied by an order of magnitude
Pin1 Cys113 [7] = experiment: rdTOP-ABPP chemoproteomic cysteine profiling; type: cell-based; details: MDA-MB-231 cells, 5 μM, 2 h
Method in brief: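 MDA-MB-231 cells at 70% confluence treated 2 h with DMSO or 5 µM compound in serum-free medium. Lysed by sonication in PBS/0.1% Triton X-100; spun 100,000g, 30 min. Proteome (2 mg ml-1) labelled with 100 µM iodoacetamide-alkyne, 1 h RT. Clicked 1 h to biotin-acid-N3 (CuSO4/TBTA/TCEP). LC-MS/MS with cysteine modification +322.23688 Da; light/heavy ratios quantified.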

Kuramochi = experiment: 2D growth over time viability; type: cell-based; details: up to 8 days
Method in brief: as §1

PATU-8988T cells [8] = experiment: Apoptosis analysis; type: cell-based
Method in brief: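 PATU-8988T cells treated in triplicate for 6 days with DMSO (0.1%), test compound (1.0 or 2.5 µM) or a non-covalent analogue (2.5 µM), with medium replaced on day 3. Staurosporine (1 µM, 4 h) served as positive control. Cleaved caspase 3 and Pin1 assessed by Western blot. AnnexinV-FITC/7-AAD FACS scored live, early and late apoptotic cells; mean with SD, n=3.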

PATU-8988T cells [9] = experiment: Cell cycle analysis; type: cell-based; details: 2.5 μM, 4 days
Method in brief: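 PATU-8988T cells treated 4 days with DMSO (0.1%), test compound or a non-covalent analogue (each 2.5 µM), with medium replaced on day 3; run in triplicate or more. Pulsed with 10 µM BrdU for 1 h, then fixed in 70% ethanol and denatured in 2 M HCl/0.5% Triton X-100 (30 min, RT). Neutralised with 0.1 M Na2B4O7 pH 8.5 and stained overnight at 4 °C with anti-BrdU-FITC. Counterstained with propidium iodide plus RNase A (each 50 µg ml-1) and analysed by FACS.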

[10] = tested on: germinal center (GC) B cells; experiment: In vivo germinal center B cell evaluation; design: species or system mice; details: IP 40 mg kg^−1 on days 7 and 9 after NP-OVA immunization, day 11
Method in brief: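 WT mice immunised with NP-OVA and killed on day 11. Lymph node cells Fc-blocked with anti-CD16/32 (2 µg ml-1, 5–10 min), then stained 20–40 min with B220, FAS and CD38 antibodies. Germinal centre B cells gated as live/single B220+ CD38lo FAShi by flow cytometry. Two-tailed Student's t test.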

[11] = Acute toxicity model in mice; type: in vivo; details: daily 10, 20 or 40 mg kg^–1 IP for 2 weeks
Method in brief: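 Mice, 3 per arm, 14 days: vehicle; 10 mg kg-1 once daily; 20 mg kg-1 every other day; 40 mg kg-1 once daily; 40 mg kg-1 every other day. Given by IP injection in 5% N-methylpyrrolidone, 5% solutol, 20% DMSO. Adverse effects and weight recorded; postmortem examination.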

[12] = tested on: IRAK1 Thr209 phosphorylation; experiment: IRAK1 Thr209 phosphorylation immunoblot; type: cell-based; details: HeLa, 24 h post-IR
PATU-8988T Pin1 KO cells [13] = experiment: 2D growth over time viability; type: cell-based; details: 1 μM, up to 8 days
Method in brief: as §1

Chain of GST-Pin1 (Q13526 whole entry): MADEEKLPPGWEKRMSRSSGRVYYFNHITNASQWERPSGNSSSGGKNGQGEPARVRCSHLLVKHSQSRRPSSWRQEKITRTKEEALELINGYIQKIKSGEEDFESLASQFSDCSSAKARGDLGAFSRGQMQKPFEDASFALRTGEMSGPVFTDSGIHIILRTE

Q: With `CC(C)(C)CN(C(=O)CCl)C1CCS(=O)(=O)C1` (stereo not shown) [Sulfopin] as the molecule, how does the “inhibition of PINN1 in Caenorhabditis elegans” value [1] read?
A: Its value is “inhibited PINN1”.

Q: And the Ki (GST-Pin1)?
A: Its Ki is 211 nM.

Q: And the neuroblastoma-initiating hyperplasia [2]?
A: The neuroblastoma-initiating hyperplasia was “significantly suppressed”.

Q: And the “toxicity in zebrafish embryos” value [2]?
A: The value was “no evidence of toxicity was observed”.

Q: What about the “oral bioavailability (F%)” value [3] of the same molecule?
A: Its value is 30%.

Q: And the Cmax ([3]; read-out: average cmax (peak concentration))?
A: Its Cmax is 11.5 µM.

Q: What about the “cysteines with dose-dependent competition (of 162 labeled by Sulfopin-DTB)” value (Pin1 Cys113 [4]) of the same molecule?
A: The value was “only Pin1 Cys113”.

Q: And the “antiproliferative effect (growth over time)” value (NBL-S)?
A: The value was “significant viability effects”.

Q: What about the “eGFP-labeled tumor mass size” value [5] of the same molecule?
A: The value was “decreased in size”.

Q: And the “antiproliferative activity in 3D Matrigel domes” value (PATU-8988T Pin1 KO cells [6])?
A: Its value is “no effects observed”.

Q: And the thiol reactivity (Thiol reactivity assay)?
A: Its thiol reactivity is “dramatically less reactive”.

Q: What about the “competition ratio R, Pin1 Cys113” value (Pin1 Cys113 [7]) of the same molecule?
A: The value was 15.

Q: What about the “competition ratio R, all other identified cysteines” value (Pin1 Cys113 [7]; 2,134 peptides) of the same molecule?
A: Its value is under 2.5.

Q: And the “antiproliferative effect (growth over time)” value (Kuramochi)?
A: The value was “only slight effects”.

Q: What about the Pin1 protein levels (PATU-8988T cells [8]; 5 or 6 days, 1 μM, 2.5 μM, Western blot) of the same molecule?
A: Its Pin1 protein levels is “Pin1 levels were not changed”.

Q: What about the induction of apoptosis (PATU-8988T cells [8]; treatments of up to 6 days, 1 and 2.5 μM) of the same molecule?
A: The induction of apoptosis was “does not induce apoptosis”.

Q: What about the “cells in G1 phase” value (PATU-8988T cells [9]) of the same molecule?
A: Its value is “increased the number of cells found in G1 phase”.

Q: And the “cells in S phase” value (PATU-8988T cells [9])?
A: Its value is “reduced the percentage of cells in S phase”.

Q: And the “proportion of GC B cells compared to vehicle” value [10]?
A: The value was 1.34 fold.

Q: What about the “adverse effects, weight loss” value [11] of the same molecule?
A: The value was “No adverse effects or weight loss were recorded”.

Q: What about the “concentration decreasing IRAK1 Thr209 phosphorylation” value [12] of the same molecule?
A: Its value is at most 100 nM.

Q: And the “effect on cellular viability” value (PATU-8988T Pin1 KO cells [13])?
A: The value was “no significant effect on viability”.
